The values that follow come from ChEMBL document CHEMBL3259608, “Synthesis of a terphenyl substituted 4-aza-2,3-didehydropodophyllotoxin analogues as inhibitors of tubulin polymerization and apoptosis inducers” (Bioorg Med Chem, 2014).

Calls of active or inactive are those of the source. The calls are words filed in the database; no cut-off is given here.

Assay [1] relates to A549. The assay is described as follows: Induction of apoptosis in human A549 cells assessed as caspase-3 activation at 1 to 2 uM after 48 hrs by ELISA relative to control. Format: functional. An outline of the steps:
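Colorimetric caspase-3 kit used. A549 cells treated 48 h at 1 and 2 µM, pelleted, washed in PBS, lysed 15 min, spun 15 min. Supernatant assayed by ELISA-based readout, fold change versus untreated control. Mean of two experiments, each in triplicate.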
(In general: An ELISA detects its analyte on a solid surface through an enzyme-linked reagent.)

Assay [2] relates to A549. Kind of assay: Cell cycle arrest in human A549 cells assessed as accumulation at S phase at 1 uM after 48 hrs by propidium iodide staining-based flow cytometric analysis (reference value: 3.57%). Format: functional.
The target of assay [3] is Tubulin. Kind of assay: Inhibition of tubulin (unknown origin) polymerization measured for 1 hr by fluorescence assay. Format: protein-complex assay, Homo sapiens.
Assay [4] has as its system A549. The assay is described as follows: Cell cycle arrest in human A549 cells assessed as accumulation at sub-G1 phase at 1 uM after 48 hrs by propidium iodide staining-based flow cytometric analysis (reference value: 6.47%). Format: functional. (In flow cytometry, cells or beads pass a laser one at a time.)
For assay [5], the system named is A549. Kind of assay: Anticancer activity against human A549 cells after 48 hrs by MTT assay. It counts as functional, cell-based. Particulars: A549, 48 h. The essentials:
(§1)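 MTT assay: 1×10⁴ cells/well seeded in DMEM with 10% FBS, 24 h at 37°C in CO₂ before dosing. Compounds diluted in medium, vehicle control included, 48 h exposure. MTT (5 mg/mL stock) added for 4 h, formazan dissolved in DMSO, absorbance read at 540 nm. IC50 averaged from three individual experiments.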

The test system of assay [6] is HT-29. The assay is described as follows: Anticancer activity against human HT-29 cells after 48 hrs by MTT assay. It counts as functional, cell-based. The conditions noted are these: HT-29, 48 h. The essentials: as §1
Assay [7] relates to A549. Kind of assay: Induction of apoptosis in human A549 cells assessed as DNA fragmentation at 1 uM after 48 hrs by agarose gel electrophoresis. It counts as functional, cell-based. An outline of the steps:
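After 24 h settling, 1×10⁶ A549 cells/well treated 48 h at 1 µM. Pellet washed in PBS and lysed. Supernatant given SDS and RNase A for 2 h at 56°C, then proteinase K for 2 h at 37°C. DNA precipitated with ammonium acetate and cold ethanol at -80°C, washed in 80% ethanol, dissolved in TE. Laddering on 2% agarose gel.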

Assay [8] relates to A549. The assay is described as follows: Cell cycle arrest in human A549 cells assessed as accumulation at G2/M phase at 1 uM after 48 hrs by propidium iodide staining-based flow cytometric analysis (reference value: 11.73%). It counts as functional.
For assay [9], the system named is ACHN. Kind of assay: Anticancer activity against human ACHN cells after 48 hrs by MTT assay. It counts as functional, cell-based. An outline of the steps: as §1
The subject of assay [10] is DU-145. The assay is described as follows: Anticancer activity against human DU145 cells after 48 hrs by MTT assay. It counts as functional, cell-based. Particulars: DU-145, 48 h. The essentials: as §1
(Tetrazolium assays rely on reduction of a dye to a coloured formazan, in cell work by metabolically active cells.)

Assay [11] deals with A549. Kind of assay: Cell cycle arrest in human A549 cells assessed as accumulation at G2/M phase at 0.5 uM after 48 hrs by propidium iodide staining-based flow cytometric analysis (reference value: 11.73%). It counts as functional.
Assay [12] relates to A549. The assay is described as follows: Cell cycle arrest in human A549 cells assessed as accumulation at S phase at 0.5 uM after 48 hrs by propidium iodide staining-based flow cytometric analysis (reference value: 3.57%). Format: functional.
Assay [13] has as its target T1, Tubulin (Homo sapiens) (UniProt P68371+Q9H4B7+P0DPH7+P68366+Q13509+Q71U36+P04350+Q3ZCM7+P07437+P68363+Q9BQE3+Q6PEY2+Q13885+Q9BVA1+Q9BUF5). Kind of assay: Inhibition of tubulin (unknown origin) polymerization at 3 uM measured for 1 hr by fluorescence assay relative to control. It counts as protein-complex assay. The essentials:
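Tubulin polymerization kit, fluorescence-reporter based. Reaction in PEM buffer with GTP, with or without compound at 3 µM final. Reporter incorporation followed as fluorescence increase (excitation 360 nm, emission 420 nm) for 1 h at 37°C. Mean of two experiments, each in triplicate.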

The test system of assay [14] is A549. Kind of assay: Induction of apoptosis in human A549 cells assessed as nuclear condensation at 1 uM after 48 hrs by Hoechst staining-based fluorescence microscopic analysis. It counts as functional, cell-based. An outline of the steps: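 10,000 A549 cells on coverslips, 24 h, then fresh medium with compound at 1 µM for 48 h. Vehicle control 0.001% DMSO. Hoechst 33258 added with 4% paraformaldehyde for 30 min at 37°C. Random fields imaged by fluorescence microscopy and scored qualitatively for chromatin condensation and nuclear fragmentation.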

In assay [15] the test system is HeLa. Kind of assay: Anticancer activity against human HeLa cells after 48 hrs by MTT assay. It counts as functional, cell-based. The essentials: as §1
Assay [16] deals with A549. Kind of assay: Cell cycle arrest in human A549 cells assessed as accumulation at sub-G1 phase at 0.5 uM after 48 hrs by propidium iodide staining-based flow cytometric analysis (reference value: 6.47%). It counts as functional.
In assay [17] the target is T1, Tubulin (Homo sapiens). Kind of assay: Inhibition of alpha-tubulin polymerization in human A549 cells at 1 uM after 48 hrs by immunohistochemical analysis. It counts as cell-based. The essentials:
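A549 cells on coverslips treated 48 h at 1 µM. Fixed in 4% paraformaldehyde for 20 min, permeabilised with 0.2% Triton X-100 for 5 min, then methanol overnight. Blocked in 1% BSA, anti-α-tubulin (1:1000) 2 h at room temperature, FITC anti-mouse secondary 1 h. Microtubule network integrity examined by fluorescence microscopy.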

Assay [18] relates to A549. The assay is described as follows: Cell cycle arrest in human A549 cells assessed as accumulation at G0/G1 phase at 0.5 uM after 48 hrs by propidium iodide staining-based flow cytometric analysis (reference value: 78.23%). It counts as functional.
Assay [19] relates to A549. The assay is described as follows: Cell cycle arrest in human A549 cells assessed as accumulation at G0/G1 phase at 1 uM after 48 hrs by propidium iodide staining-based flow cytometric analysis (reference value: 78.23%). It counts as functional.

As a reminder, the IC50 is the midpoint of a concentration-inhibition curve. Higher therefore signals lower potency. In general, inhibition refers to the relative decrease from the control value, in per cent. In the case of `O=C1OCC2=C1C(c1ccc(-c3ccc(-c4cc(F)cc(F)c4)cc3)cc1)c1c(ccc3cn[nH]c13)N2` (centres undefined), the “fold change (FC)” value in assay [1] came to 3. Moreover, the Activity in [2] was found to be 5.21%; in assay [4] it was 1.22%; in assay [8], 52.34%; in assay [11], 24.56%; in assay [12], 4.39%; in assay [16] it was 1.27%. The Activity in assay [18] stood at 69.78%; in assay [19], 41.23%. The IC50 in assay [3] was 2740 nM; in assay [5], 910 nM; in assay [6], 1020 nM; in assay [9], 950 nM; in assay [10], 1280 nM; in assay [15] it was 1230 nM. Also, the result in assay [7] and in assay [14] was Active. For the same compound, the inhibition in [13] turned out to be 51.3%. Moreover, the inhibition entry in [17] is “Active”.
